According to ChEMBL document CHEMBL3271970, “Radiopharmaceuticals. 16. Halogenated dopamine analogs. Synthesis and radiolabeling of 6-iododopamine and tissue distribution studies in animals” (J Med Chem, 1976):

Experiments:
Blood [1] = experiment: Biodistribution in blood of rat at 3.6 x 10^-8 mol, iv measured after 24 hrs; assay type: ADME, organism-based; conditions: in vivo
Procedure, shortened: (§1)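 [131I]-6-iododopamine in water or saline, used within 30 min of preparation. Injected iv at 3.6 × 10^-8 mol/rat. Rats killed by ether overdose at 5 min to 24 h. Blood radioactivity expressed as % dose/g, mean ± SD of four rats.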

Liver [2] = experiment: Biodistribution in liver of rat assessed per organ at 3.6 x 10^-8 mol, iv measured after 2 hrs; assay type: ADME, organism-based; conditions: in vivo
Procedure, shortened: (§2)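 [131I]-labelled tracer in water or saline, injected within 30 min of preparation. Rats given 3.6 × 10^-8 mol/rat iv, killed by ether overdose at each time point. Organs excised and radioactivity counted as % dose/organ, mean ± SD of four rats.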

[3] = Biodistribution in thyroid gland of mongrel dog assessed per organ at 1.29 x 10^-6 mol, iv measured after 24 hrs; assay type: ADME, organism-based, Canis lupus familiaris; conditions: in vivo
Procedure, shortened: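 Radioiodine-labelled tracer given at 1.29 × 10^-6 mol/dog. One dog per time point, killed at 2 or 24 h. Thyroids and other small organs were taken intact and counted. Large organs were sampled three times and averaged. Result given as % dose/organ.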

Rattus norvegicus [4] = experiment: Biodistribution in thyroid gland of rat assessed per organ at 3.6 x 10^-8 mol, iv measured after 24 hrs; assay type: ADME, organism-based; conditions: in vivo; procedure, shortened: as §2
Rattus norvegicus [5] = experiment: Biodistribution in adrenal cortex of rat assessed per organ at 3.6 x 10^-8 mol, iv measured after 24 hrs; assay type: ADME, organism-based; conditions: in vivo
Procedure, shortened: (§3)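 [131I]-6-iododopamine in water or saline, used within 30 min of preparation. Injected iv at 3.6 × 10^-8 mol/rat. Rats killed by ether overdose at 5, 30 or 60 min, or at 2, 4 or 24 h. Tissue radioactivity expressed as % dose/organ, mean ± SD of four rats.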

Mus musculus [6] = experiment: Biodistribution in thyroid gland of mouse assessed per organ at 8 to 11 x 10^-8 mol, iv measured after 15 mins; assay type: ADME, organism-based; conditions: in vivo, 0.25 h
Procedure, shortened: (§4)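 Tracer labelled with either 123I or 131I, in water or saline, used within 30 min of preparation. Mice dosed iv at 8-11 × 10^-8 mol/mouse and killed by ether overdose. Organs counted as % dose/organ ± SD, n = 3-10 mice per time point.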

Blood [7] = experiment: Biodistribution in blood of rat at 3.6 x 10^-8 mol, iv measured after 4 hrs; assay type: ADME, organism-based; conditions: in vivo; procedure, shortened: as §1
Mus musculus [8] = experiment: Biodistribution in thyroid gland of mouse assessed per organ at 8 to 11 x 10^-8 mol, iv measured after 60 mins; assay type: ADME, organism-based; conditions: in vivo, 1 h; procedure, shortened: as §4
Kidney [9] = experiment: Biodistribution in kidney of rat assessed per organ at 3.6 x 10^-8 mol, iv measured after 4 hrs; assay type: ADME, organism-based; conditions: in vivo; procedure, shortened: as §3
Mus musculus [10] = experiment: Biodistribution in adrenal gland of mouse assessed per organ at 8 to 11 x 10^-8 mol, iv measured after 5 mins; assay type: ADME, organism-based; conditions: in vivo
Procedure, shortened: (§5)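 [131I]- or [123I]-6-iododopamine in water or saline, used within 30 min of preparation. Injected iv at 8-11 × 10^-8 mol/mouse. Mice killed by ether overdose at 5-240 min; 3-10 mice per time point. Tissue radioactivity expressed as % dose/organ ± SD.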

Liver [11] = experiment: Biodistribution in liver of mouse assessed per organ at 8 to 11 x 10^-8 mol, iv measured after 15 mins; assay type: ADME, organism-based; conditions: in vivo, 0.25 h; procedure, shortened: as §5
Kidney [12] = experiment: Biodistribution in kidney of rat assessed per organ at 3.6 x 10^-8 mol, iv measured after 2 hrs; assay type: ADME, organism-based; conditions: in vivo; procedure, shortened: as §3
Blood [13] = experiment: Biodistribution in blood of rat at 3.6 x 10^-8 mol, iv measured after 60 mins; assay type: ADME, organism-based; conditions: in vivo, 1 h; procedure, shortened: as §1
Blood [14] = experiment: Biodistribution in blood of rat at 3.6 x 10^-8 mol, iv measured after 30 mins; assay type: ADME, organism-based; conditions: in vivo, 0.5 h; procedure, shortened: as §1
Blood [15] = experiment: Biodistribution in blood of rat at 3.6 x 10^-8 mol, iv measured after 2 hrs; assay type: ADME, organism-based; conditions: in vivo; procedure, shortened: as §1
Blood [16] = experiment: Biodistribution in blood of rat at 3.6 x 10^-8 mol, iv measured after 5 mins; assay type: ADME, organism-based; conditions: in vivo; procedure, shortened: as §1
Mus musculus [17] = experiment: Biodistribution in adrenal gland of mouse assessed per organ at 8 to 11 x 10^-8 mol, iv measured after 120 mins; assay type: ADME, organism-based; conditions: in vivo, 2 h; procedure, shortened: as §5
Rattus norvegicus [18] = experiment: Biodistribution in thyroid gland of rat assessed per organ at 3.6 x 10^-8 mol, iv measured after 5 mins; assay type: ADME, organism-based; conditions: in vivo; procedure, shortened: as §2
[19] = Biodistribution in kidney of mongrel dog assessed per organ at 1.29 x 10^-6 mol, iv measured after 2 hrs; assay type: ADME, organism-based, Canis lupus familiaris; conditions: in vivo
Procedure, shortened: (§6)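 Radioiodinated ([123I] or [131I]) 6-iododopamine in water or saline, used within 30 min of preparation. Given iv at 1.29 × 10^-6 mol/dog; one dog per time point, killed at 2 or 24 h. Large organs counted as three samples and averaged; adrenals and thyroid taken intact and counted. Expressed as % dose/organ.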

[20] = Biodistribution in adrenal medulla of mongrel dog assessed per organ at 1.29 x 10^-6 mol, iv measured after 2 hrs; assay type: ADME, organism-based, Canis lupus familiaris; conditions: in vivo; procedure, shortened: as §6
Kidney [21] = experiment: Biodistribution in kidney of rat assessed per organ at 3.6 x 10^-8 mol, iv measured after 60 mins; assay type: ADME, organism-based; conditions: in vivo, 1 h; procedure, shortened: as §3
Liver [22] = experiment: Biodistribution in liver of rat assessed per organ at 3.6 x 10^-8 mol, iv measured after 5 mins; assay type: ADME, organism-based; conditions: in vivo; procedure, shortened: as §2
Adrenal medulla [23] = experiment: Biodistribution in adrenal medulla of rat assessed per organ at 3.6 x 10^-8 mol, iv measured after 60 mins; assay type: ADME, organism-based; conditions: in vivo, 1 h; procedure, shortened: as §3
Rattus norvegicus [24] = experiment: Biodistribution in thyroid gland of rat assessed per organ at 3.6 x 10^-8 mol, iv measured after 60 mins; assay type: ADME, organism-based; conditions: in vivo, 1 h; procedure, shortened: as §2
Liver [25] = experiment: Biodistribution in liver of rat assessed per organ at 3.6 x 10^-8 mol, iv measured after 60 mins; assay type: ADME, organism-based; conditions: in vivo, 1 h; procedure, shortened: as §2
Kidney [26] = experiment: Biodistribution in kidney of mouse assessed per organ at 8 to 11 x 10^-8 mol, iv measured after 240 mins; assay type: ADME, organism-based; conditions: in vivo, 4 h; procedure, shortened: as §5
Mus musculus [27] = experiment: Biodistribution in thyroid gland of mouse assessed per organ at 8 to 11 x 10^-8 mol, iv measured after 5 mins; assay type: ADME, organism-based; conditions: in vivo; procedure, shortened: as §4
Liver [28] = experiment: Biodistribution in liver of mouse assessed per organ at 8 to 11 x 10^-8 mol, iv measured after 30 mins; assay type: ADME, organism-based; conditions: in vivo, 0.5 h; procedure, shortened: as §5
Kidney [29] = experiment: Biodistribution in kidney of rat assessed per organ at 3.6 x 10^-8 mol, iv measured after 5 mins; assay type: ADME, organism-based; conditions: in vivo; procedure, shortened: as §3
Kidney [30] = experiment: Biodistribution in kidney of mouse assessed per organ at 8 to 11 x 10^-8 mol, iv measured after 60 mins; assay type: ADME, organism-based; conditions: in vivo, 1 h; procedure, shortened: as §5
Adrenal medulla [31] = experiment: Biodistribution in adrenal medulla of rat assessed per organ at 3.6 x 10^-8 mol, iv measured after 5 mins; assay type: ADME, organism-based; conditions: in vivo; procedure, shortened: as §3
Rattus norvegicus [32] = experiment: Biodistribution in thyroid gland of rat assessed per organ at 3.6 x 10^-8 mol, iv measured after 2 hrs; assay type: ADME, organism-based; conditions: in vivo; procedure, shortened: as §2

Br.NCCc1cc(O)c(O)cc1[131I]
Drug uptake (Blood [1]): 0.0062 %ID | Drug uptake (Liver [2]): 0.33 %ID | Drug uptake [3]: 0.48 %ID | Drug uptake (Rattus norvegicus [4]): 0.65 %ID | Drug uptake (Rattus norvegicus [5]): 0.000081 %ID | Drug uptake (Mus musculus [6]): 0.067 %ID | Drug uptake (Blood [7]): 0.055 %ID | Drug uptake (Mus musculus [8]): 0.066 %ID | Drug uptake (Kidney [9]): 0.194 %ID | Drug uptake (Mus musculus [10]): 0.03 %ID | Drug uptake (Liver [11]): 3.64 %ID | Drug uptake (Kidney [12]): 0.168 %ID | Drug uptake (Blood [13]): 0.131 %ID | Drug uptake (Blood [14]): 0.48 %ID | Drug uptake (Blood [15]): 0.052 %ID | Drug uptake (Blood [16]): 0.66 %ID | Drug uptake (Mus musculus [17]): 0.02 %ID | Drug uptake (Rattus norvegicus [18]): 0.029 %ID | Drug uptake [19]: 0.77 %ID | Drug uptake [20]: 0.0062 %ID | Drug uptake (Kidney [21]): 0.72 %ID | Drug uptake (Liver [22]): 4.58 %ID | Drug uptake (Adrenal medulla [23]): 0.0038 %ID | Drug uptake (Rattus norvegicus [24]): 0.08 %ID | Drug uptake (Liver [25]): 0.67 %ID | Drug uptake (Kidney [26]): 0.79 %ID | Drug uptake (Mus musculus [27]): 0.094 %ID | Drug uptake (Liver [28]): 2.4 %ID | Drug uptake (Kidney [29]): 3.55 %ID | Drug uptake (Kidney [30]): 1 %ID | Drug uptake (Adrenal medulla [31]): 0.0247 %ID | Drug uptake (Rattus norvegicus [32]): 0.183 %ID
